Experimental findings from ChEMBL document CHEMBL4673340 (J Med Chem, 2020) are described below.

The nature of series [1]: Toxicity in BALB/c nude mouse xenografted with human MDA-MB-436 cells assessed as induction of body weight loss at 1.6 to […], po BID for 28 days followed by treatment was interruption and monitored for additional 2 months. It counts as organism-based. The note with it: in vivo, dose 1.6-3.1 mg/kg, time 28 day. On the technique in general: A xenograft is tissue or cells of one species grown in another, often human tumour cells in immunodeficient mice.

The nature of series [2]: Ratio of drug level in brain to plasma of C57BL/6 mouse brain at 10 mg/kg, po after 4 hrs. It counts as ADME, organism-based. Summed up: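 C57BL/6 mice were given 10 mg/kg po in 0.5% MC and sampled at 1, 2 and 4 h. Brain was homogenized in 3 volumes of saline, and brain and plasma were protein-precipitated with acetonitrile, then measured by LC-MS/MS. Brain (ng/g) was expressed as a percentage of plasma (ng/mL). Values are means of three mice.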

Series [3] is described as follows: Drug level in C57BL/6 mouse brain at 10 mg/kg, po after 4 hrs. The series is classed as ADME, organism-based. The note with it: read-out: Drug uptake. Summed up:
(§1)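 C57BL/6 mice (n=3) dosed orally at 10 mg/kg in 0.5% MC. Plasma and brain are sampled at 1, 2 and 4 h. Brain is homogenized in 3 volumes of saline, then acetonitrile protein precipitation; plasma is likewise precipitated. Both are analysed by LC–MS/MS and reported as means.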

A short description of series [4]: Drug level in C57BL/6 mouse plasma at 10 mg/kg, po after 2 hrs. The series is classed as ADME, organism-based. The essentials: as §1
For series [5], the target named is Organic anion transporter 3 (Homo sapiens, UniProt Q8TCC7). Kind of series: Inhibition of OAT3 (unknown origin).
For series [6], the target named is Solute carrier organic anion transporter family member 1B3 (Homo sapiens, UniProt Q9NPD5). Kind of series: Inhibition of OATP1B3 (unknown origin).
Series [7] in a line: Tmax in Beagle dog at 2 mg/kg, po by LC-MS/MS analysis. It counts as ADME, organism-based, Canis lupus familiaris. The note with it: in vivo. Summed up:
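Beagle dogs, three per group. iv 1 mg/kg in 25% DMA in water; oral 2 mg/kg. Values are means of three dogs.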

The nature of series [8]: Volume of distribution at steady state in ICR mouse at 1 mg/kg, iv by LC-MS/MS analysis. As to conditions: in vivo, read-out: Vdss. It counts as ADME, organism-based. Summed up: (§2)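 Three ICR mice per arm. iv dose 1 mg/kg in 5% DMA in water; oral dose 10 mg/kg in 0.5% MC. Plasma was processed by protein precipitation, diluted with water and quantified by LC-MS/MS (C18 column, acetonitrile/0.1% formic acid gradient). Values are means of three animals.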

A short description of series [9]: Half life in ICR mouse at 1 mg/kg, iv by LC-MS/MS analysis. The series is classed as ADME, organism-based. The note with it: in vivo. Summed up:
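Male/female unspecified ICR mice, n=3 per route. Intravenous 1 mg/kg in 5% DMA in water; oral 10 mg/kg in 0.5% MC. Plasma is processed by protein precipitation and analysed by LC–MS/MS using an acetonitrile/0.1% formic acid gradient. Values are means of the three animals.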

Series [10] has as its system HCC1395. Kind of series: Antiproliferation activity against human HCC1395 cells expressing BRCA1 mutant incubated for 7 days by CellTiter-Glo luminescent cell viability assay. As to conditions: HCC1395, 168 h. It counts as functional, cell-based. The essentials: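 Seeding density is set per line for log growth over 7 days. Cells attach 16 h, then are treated in duplicate with a 10-point dilution series for 7 days. CellTiter-Glo luminescence (ATP) is read, and viability is expressed relative to mock-treated control. EC50 is the mean of three independent experiments run in triplicate.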
A general note: ATP-based viability assays read luminescence as a measure of living cells.

Series [11] is described as follows: Clearance in dog liver microsomes. It counts as ADME, Canis lupus familiaris, Microsome. As to conditions: read-out: CLH. (Liver microsomes are a subcellular fraction often used to study metabolism.)
Series [12] addresses Cytochrome P450 2C19 (Homo sapiens, UniProt P33261). Kind of series: Inhibition of CYP2C19 (unknown origin). The series is classed as ADME.
The nature of series [13]: Oral bioavailability in ICR mouse at 10 mg/kg by LC-MS/MS analysis. It counts as ADME, organism-based. As to conditions: in vivo. Summed up: as §2
In series [14] the target is Poly [ADP-ribose] polymerase 2 (Homo sapiens, UniProt Q9UGN5). Kind of series: Inhibition of PARP-2 (unknown origin) pre-incubated for 30 mins before addition of activated DNA and NAD by chemiluminescent assay.

By IC50 is commonly meant the point on the concentration scale where inhibition reaches its midpoint. Higher therefore signals lower potency. Usually Tmax stands for the time from dosing to the highest level. For orientation: half-life means the time needed for the level to fall by half in the phase considered. A higher half-life goes with slow decline. Usually EC50 stands for the concentration that produces a half-maximal response. Higher therefore signals lower potency in that assay.

Solute carrier organic anion transporter family member 1B3, sequence (Q9NPD5 whole entry): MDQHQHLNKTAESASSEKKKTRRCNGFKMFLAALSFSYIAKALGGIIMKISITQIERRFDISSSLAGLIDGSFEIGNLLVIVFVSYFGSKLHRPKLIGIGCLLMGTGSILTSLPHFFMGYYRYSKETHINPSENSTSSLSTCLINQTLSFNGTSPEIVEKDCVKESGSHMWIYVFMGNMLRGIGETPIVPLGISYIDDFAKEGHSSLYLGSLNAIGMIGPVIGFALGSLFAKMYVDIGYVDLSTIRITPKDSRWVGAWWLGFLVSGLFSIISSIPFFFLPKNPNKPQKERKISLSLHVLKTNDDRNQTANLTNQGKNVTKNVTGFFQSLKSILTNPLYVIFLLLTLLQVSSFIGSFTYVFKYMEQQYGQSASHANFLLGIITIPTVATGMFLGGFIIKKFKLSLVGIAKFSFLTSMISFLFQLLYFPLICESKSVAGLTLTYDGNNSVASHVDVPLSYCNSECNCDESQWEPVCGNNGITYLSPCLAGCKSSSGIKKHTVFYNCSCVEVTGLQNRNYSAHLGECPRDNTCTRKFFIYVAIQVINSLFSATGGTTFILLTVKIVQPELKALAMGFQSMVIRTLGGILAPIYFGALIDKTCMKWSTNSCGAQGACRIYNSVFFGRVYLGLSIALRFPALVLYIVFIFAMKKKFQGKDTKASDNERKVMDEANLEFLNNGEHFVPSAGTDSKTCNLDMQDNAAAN
Organic anion transporter 3, sequence (Q8TCC7 whole entry): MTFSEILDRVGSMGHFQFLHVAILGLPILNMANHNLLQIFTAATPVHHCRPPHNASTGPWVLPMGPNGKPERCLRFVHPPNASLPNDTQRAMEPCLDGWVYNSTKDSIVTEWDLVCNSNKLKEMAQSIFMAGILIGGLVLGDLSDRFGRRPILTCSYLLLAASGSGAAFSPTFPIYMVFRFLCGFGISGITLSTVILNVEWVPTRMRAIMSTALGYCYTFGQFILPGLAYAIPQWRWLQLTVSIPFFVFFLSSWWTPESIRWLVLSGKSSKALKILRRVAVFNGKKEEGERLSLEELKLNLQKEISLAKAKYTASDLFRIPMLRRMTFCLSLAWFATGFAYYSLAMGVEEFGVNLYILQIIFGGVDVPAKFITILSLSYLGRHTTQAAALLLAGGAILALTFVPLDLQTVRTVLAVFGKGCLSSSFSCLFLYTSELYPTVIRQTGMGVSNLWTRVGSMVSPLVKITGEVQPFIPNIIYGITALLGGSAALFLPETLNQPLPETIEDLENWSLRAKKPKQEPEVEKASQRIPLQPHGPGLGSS
Poly [ADP-ribose] polymerase 2, sequence (Q9UGN5 whole entry): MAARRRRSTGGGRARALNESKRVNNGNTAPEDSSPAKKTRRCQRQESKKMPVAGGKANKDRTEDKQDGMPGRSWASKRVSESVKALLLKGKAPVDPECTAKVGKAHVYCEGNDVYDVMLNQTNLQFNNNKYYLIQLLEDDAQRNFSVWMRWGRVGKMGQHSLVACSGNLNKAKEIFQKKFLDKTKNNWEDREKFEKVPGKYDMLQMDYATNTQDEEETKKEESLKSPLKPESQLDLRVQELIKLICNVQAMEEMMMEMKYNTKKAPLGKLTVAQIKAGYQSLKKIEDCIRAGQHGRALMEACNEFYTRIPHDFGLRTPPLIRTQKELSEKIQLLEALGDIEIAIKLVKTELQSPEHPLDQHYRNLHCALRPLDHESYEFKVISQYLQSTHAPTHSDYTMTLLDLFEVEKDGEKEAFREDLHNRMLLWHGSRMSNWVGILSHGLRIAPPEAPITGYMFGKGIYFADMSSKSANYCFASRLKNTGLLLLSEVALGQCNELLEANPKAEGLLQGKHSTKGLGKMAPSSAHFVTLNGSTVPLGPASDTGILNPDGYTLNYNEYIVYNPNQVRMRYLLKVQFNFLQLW
Cytochrome P450 2C19, sequence (P33261 whole entry): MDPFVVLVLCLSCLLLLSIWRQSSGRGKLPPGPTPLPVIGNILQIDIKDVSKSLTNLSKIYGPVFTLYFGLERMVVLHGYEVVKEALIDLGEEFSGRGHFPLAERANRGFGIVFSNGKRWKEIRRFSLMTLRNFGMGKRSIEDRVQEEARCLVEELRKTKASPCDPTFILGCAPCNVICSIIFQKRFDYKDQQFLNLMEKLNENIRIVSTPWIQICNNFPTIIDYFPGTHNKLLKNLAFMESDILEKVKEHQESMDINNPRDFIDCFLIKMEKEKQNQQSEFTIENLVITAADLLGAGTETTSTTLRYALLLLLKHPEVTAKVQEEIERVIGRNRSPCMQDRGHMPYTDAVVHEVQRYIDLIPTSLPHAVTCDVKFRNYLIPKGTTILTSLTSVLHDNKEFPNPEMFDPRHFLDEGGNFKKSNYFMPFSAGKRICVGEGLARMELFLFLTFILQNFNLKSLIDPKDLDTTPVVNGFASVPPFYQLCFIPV

As for `C[C@]12CCCN1CC1=NNC(=O)c3cc(F)cc4[nH]c2c1c34` [PAMIPARIB], the Activity entry in series [1] is reported as “Non-Toxic”. For the same molecule, the BPR in [2] was 19.1%. For the same molecule, the concentration at 4 h in series [3] amounted to 135 ng/g. Also, the concentration at 2 h in series [4] was 1330 ng/mL. In addition, the IC50 in series [5] is 23.9 µM; in [6], 19.4 µM; in series [12], over 10 µM; in [14] it was 0.0009 µM. Further, the Tmax in series [7] was determined as 0.417 h. For the same molecule, the Vd in series [8] worked out at 5.65 L/kg. For the same molecule, the half-life in [9] is 3.95 h. The same molecule showed an EC50 in [10] of 0.0425 µM. Also, the microsomal CLint in series [11] is 9.5 µL/min/mg. In series [13], this molecule showed an F of 98.7%.
